MPTP block = blocks calcium-induced mitochondrial swelling; isolated mouse mitochondria, Ca2+ swelling absorbance, 30 min; inhibition, % at 10 µM; actives 1.4% (n = 360,000); AID 602449;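 active means inhibition of 50% or more, scaled per plate between neutral and stimulator controls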
V-ATPase pHluor = regulators of yeast V-ATPase proton transport. S. cerevisiae, pHLuorin cytosolic pH fluorescence. response, % at 10 µM. actives 0.37% (n = 350,000). AID 504577; in the data active means response mostly above about 7.3%, no sharp cut-off; inactive means mostly below about 5.4%; further: actives read high
aDG glyco act = increases alpha dystroglycan glycosylation | Pro5-aDG cells, alpha-DG glycosylation AlphaScreen (IIH6); 0% Pro5, 100% B10-LARGE cell signal | actives 0.22% (n = 360,000) | activation, % at 10 µM;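 active means activation of at least 8% versus controls, or a plate z-score of at least 8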;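 further: Pro5 are CHO cells carrying HIG-tagged alpha-DG that lacks glycosylation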
Lipid droplet = hepatic lipid droplet formation modulation. AML12 mouse hepatocytes, oleate lipid droplets, BODIPY imaging. inhibition, % at 6.5 µM. actives 0.4% (n = 240,000). AID 1656;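 active means lipid droplet intensity inhibited by at least 50%, with more than 500 cells counted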
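System: AML12 hepatocytes (mouse). Probe or stimulus: oleic acid at 100 µM to induce lipid droplet formation. Times: overnight treatment with compound plus oleate. Detection: Image-based BODIPY and DAPI two-channel analysis. Evaluation: percent inhibition of filter-corrected integrated lipid droplet intensity per well.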
ADAM10 inh = ADAM10 inhibition, QFRET primary screen; actives 0.62% (n = 370,000); AID 720582; recombinant ADAM10, EDANS/DABCYL FRET peptide cleavage, 3 h; O14672; inhibition, % at 7 µM;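 active means inhibition above a per-campaign cutoff equal to the mean of compounds falling between control-based bounds plus 3 SD, cut at about 20% in these data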
ADAM17 inh = inhibitors of human ADAM17 | actives 0.83% (n = 370,000) | recombinant ADAM17, EDANS/DABCYL FRET peptide cleavage | inhibition, % at 6.95 µM;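 active means inhibition above the mean of compounds lying between control limits plus 3 SD, set per campaign, cut at about 8.5% in these data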
Target sequence (P78536 215-824 limits assumed): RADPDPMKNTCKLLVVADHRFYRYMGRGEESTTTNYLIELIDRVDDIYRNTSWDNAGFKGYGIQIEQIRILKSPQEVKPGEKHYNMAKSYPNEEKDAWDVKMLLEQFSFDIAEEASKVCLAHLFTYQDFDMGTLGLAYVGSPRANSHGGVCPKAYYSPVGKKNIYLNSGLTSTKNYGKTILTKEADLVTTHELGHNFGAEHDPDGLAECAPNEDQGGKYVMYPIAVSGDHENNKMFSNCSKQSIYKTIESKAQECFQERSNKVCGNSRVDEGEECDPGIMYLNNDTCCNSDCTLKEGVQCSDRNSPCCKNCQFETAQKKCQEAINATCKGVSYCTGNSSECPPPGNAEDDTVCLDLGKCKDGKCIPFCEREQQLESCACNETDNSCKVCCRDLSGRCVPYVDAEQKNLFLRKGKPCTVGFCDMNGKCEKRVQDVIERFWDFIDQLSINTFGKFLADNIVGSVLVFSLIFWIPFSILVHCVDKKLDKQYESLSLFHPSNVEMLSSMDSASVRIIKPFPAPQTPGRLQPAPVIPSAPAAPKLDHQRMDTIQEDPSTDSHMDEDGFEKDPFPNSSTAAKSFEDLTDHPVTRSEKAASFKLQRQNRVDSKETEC
Rh123 counter = Rhodamine 123 counter-screen of mitochondrial pore hits; shares compounds with MPTP block; isolated mitochondria, membrane potential, Rhodamine 123 fluorescence; inhibition, % at 10 µM; actives 78% (n = 5,000); in the data active means inhibition above about 22%
MPTP swell DR = MPTP inhibition, dose response swelling confirmation; IC50, µM; actives 58% (n = 780); shares compounds with MPTP block; isolated mitochondria swelling, absorbance; in the data active means IC50 below about 20 µM
MPTP cs DR = active in counter-screen for permeability transition pore inhibitors; shares compounds with MPTP block; isolated mitochondria counterscreen, fluorescence read-out; IC50, µM; actives 49% (n = 780); AID 651564; in the data active means IC50 below about 80 µM
Numbers stand for hits; - = inactive; . = not tested or not shown. An excerpt weighted towards active compounds, which were near 3.1% of everything screened.

SMILES	MPTP block	V-ATPase pHluor	aDG glyco act	Lipid droplet	ADAM10 inh	ADAM17 inh	Rh123 counter	others
Cc1ccc(S(=O)(=O)N(C)C)cc1NC(=O)COc1ccccc1C(=O)Nc1ccccc1	-	-	-	.	-	-	.
CN(C)CCCN(C(=O)COc1ccc(Cl)cc1)c1nc2cc3c(cc2s1)OCCO3	87	-	-	.	-	-	-	MPTP swell DR=4.3;MPTP cs DR=74
O=C(NN1C(=O)c2cc(Br)ccc2NC1c1cc(Br)cc(Br)c1O)c1ccncc1 (stereo unspecified)	88	-	-	-	-	-	52
CC1=C(C)/C(=N\OS(=O)(=O)c2ccccc2)C=CC1=O	109	-	-	-	.	.	99
O=c1[nH]c2ccc(S(=O)(=O)N3CCCC3)cc2o1	.	.	.	.	-	-	.
Clc1cccc(Cl)c1CON/C=N/c1ncnc2sccc12	69	-	-	-	-	-	41
CN1C(=O)c2cc(NS(C)(=O)=O)ccc2OC[C@H]2O[C@@H](CC(=O)NCc3ccc(-c4ccccc4)cc3)CC[C@@H]21	.	.	.	.	-	-	.
O=[N+]([O-])c1cc(C(F)(F)F)ccc1NCCCCNS(=O)(=O)c1ccc(Cl)cc1	86.5	-	-	-	-	-	90.3
CCC/C(=C1/c2ccccc2C(=O)N1c1ccccc1)c1ccc(C=O)o1	.	.	.	.	-	-	.
CC1(c2nnnn2C2CCCCC2)CCCC(=O)N1CCc1ccc(O)cc1 (stereo unspecified)	.	.	.	.	-	-	.
Cc1nnsc1-c1onc(C)c1C(=O)Nc1cc(Cl)cc(Cl)c1	84	-	-	-	-	-	79
CCOC(=O)c1sc(NC(=O)c2cccc(S(=O)(=O)N3c4ccccc4CC3C)c2)cc1C (stereo unspecified)	55.6	-	-	-	-	-	38.2
CC[C@H](C)Cc1cn([C@@H](CCCCN)C(=O)NCCCCCCCCCCC(=O)N2CCNCC2)nn1	89.1	-	-	.	-	-	-
COC(=O)c1cc(OC)c(OC)cc1NC(=S)Nc1cc(Cl)ccc1OC	-	-	-	-	-	-	.
CC(C)(C)C(=O)NC(=S)NNC(=O)c1ccc(Cl)cc1Cl	75.6	-	-	-	-	-	-
Cc1cc(C)c2sc(N(CCCN(C)C)C(=O)c3ccc(S(=O)(=O)N(C)Cc4ccccc4)cc3)nc2c1	82	-	-	.	-	-	-	MPTP swell DR=8.8;MPTP cs DR=45
CCCCn1c(SCC(=O)c2ccc(O)c(O)c2)nc2ccsc2c1=O	52	-	-	-	.	.	30
CCOC(=O)N1CCN(C(=O)C[C@H]2C[C@@]3(C(=O)OC)C(=C[C@H](C(C)(C)C)O[C@@H]3C)N(CCc3ccc(OC)c(OC)c3)C2=O)CC1	.	.	.	.	-	-	.
CCCCCCCCN1C(=O)[C@@H](CC(=O)N2CCN(C(=O)c3ccco3)CC2)C[C@@]2(C(=O)OC)C1=C[C@H](COCc1ccccc1)O[C@@H]2C	.	.	.	.	-	-	.
NC(=NCCc1c[nH]c2ccccc12)NC(=O)OCc1ccccc1	.	.	.	.	-	-	.
COc1ccc(CCC(=O)Nc2cc(Cl)ccc2OC)cc1	-	-	-	-	-	-	.
Oc1ccccc1-c1nc(NCc2ccco2)c2ccccc2n1	-	-	-	-	-	-	.
O=C(c1ccc(Cl)cc1)N1CCN(c2ccccn2)CC1	.	.	.	.	-	-	.
CC1(C)C(=O)OC(c2cc(Br)ccc2O)C(C)(C)C1=O (stereo unspecified)	82	-	-	-	-	-	89
Cc1ccc(-n2c(SCC(=O)Nc3ccc(S(=O)(=O)Nc4cc(C)nc(C)n4)cc3)nnc2-c2cccs2)cc1	.	.	.	.	-	-	.
O=C(Nc1ccc(Cl)cc1Cl)NC1CCN(S(=O)(=O)c2ccc(F)cc2)CC1	96	-	-	-	-	-	89
CCc1c(C)nc2ncnn2c1NCCc1ccc(OC)cc1	51	-	-	.	-	-	65
COc1ccc(S[C@]2(C(=O)N3CCN(c4ncccn4)CC3)CC(=O)N(C(=O)/C=C/c3ccccc3)[C@@H]2c2ccc(OC)cc2)cc1	.	.	.	.	-	-	.
Cc1ccc(NC(=S)NC(NC(=O)C(C)(C)C)C(Cl)(Cl)Cl)c(C)c1 (stereo unspecified)	57	-	-	.	-	-	64
